Reference: ChEMBL document CHEMBL1131143, “Predictive models for GABAA/benzodiazepine receptor subtypes: studies of quantitative structure-activity relationships for imidazobenzodiazepines at five recombinant GABAA/benzodiazepine receptor subtypes [alphaxbeta3gamma2 (x = 1-3, 5, and 6)] via comparative molecular field analysis” (J Med Chem, 1998)

Tests used:
Type in all cases: protein-complex assay
[1] = target: T1, GABA-A receptor; alpha-1/beta-3/gamma-2 (Homo sapiens, UniProt P14867+P18507+P28472); test: Binding affinity against alpha-1-beta-3-gamma-2 GABAA/BzR receptor subtype.
T1 sequence (P14867 whole entry): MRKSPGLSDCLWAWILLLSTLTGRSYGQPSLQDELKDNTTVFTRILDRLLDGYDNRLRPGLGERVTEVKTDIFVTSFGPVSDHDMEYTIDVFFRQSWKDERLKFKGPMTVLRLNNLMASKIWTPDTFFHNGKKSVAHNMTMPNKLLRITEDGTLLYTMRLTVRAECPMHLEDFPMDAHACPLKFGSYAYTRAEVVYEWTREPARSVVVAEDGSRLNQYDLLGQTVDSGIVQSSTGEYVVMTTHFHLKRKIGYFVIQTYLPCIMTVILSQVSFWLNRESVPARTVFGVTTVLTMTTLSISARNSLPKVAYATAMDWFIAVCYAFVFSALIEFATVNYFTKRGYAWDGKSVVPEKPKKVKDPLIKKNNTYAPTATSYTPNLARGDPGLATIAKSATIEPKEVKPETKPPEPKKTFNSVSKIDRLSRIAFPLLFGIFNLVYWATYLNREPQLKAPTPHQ
T1 sequence (P18507 whole entry): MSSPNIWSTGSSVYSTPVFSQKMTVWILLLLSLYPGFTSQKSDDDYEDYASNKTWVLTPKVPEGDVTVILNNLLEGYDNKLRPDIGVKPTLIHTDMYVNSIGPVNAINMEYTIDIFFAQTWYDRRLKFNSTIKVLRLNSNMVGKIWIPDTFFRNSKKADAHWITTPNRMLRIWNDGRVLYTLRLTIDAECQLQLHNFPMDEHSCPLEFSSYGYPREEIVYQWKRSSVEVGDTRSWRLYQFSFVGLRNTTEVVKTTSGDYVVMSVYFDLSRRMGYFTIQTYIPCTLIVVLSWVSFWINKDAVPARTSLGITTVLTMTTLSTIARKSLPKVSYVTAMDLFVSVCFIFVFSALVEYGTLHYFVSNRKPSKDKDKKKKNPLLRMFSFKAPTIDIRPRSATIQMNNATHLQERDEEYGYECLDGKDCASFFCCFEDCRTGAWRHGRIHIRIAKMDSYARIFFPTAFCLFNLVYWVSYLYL
T1 sequence (P28472 whole entry): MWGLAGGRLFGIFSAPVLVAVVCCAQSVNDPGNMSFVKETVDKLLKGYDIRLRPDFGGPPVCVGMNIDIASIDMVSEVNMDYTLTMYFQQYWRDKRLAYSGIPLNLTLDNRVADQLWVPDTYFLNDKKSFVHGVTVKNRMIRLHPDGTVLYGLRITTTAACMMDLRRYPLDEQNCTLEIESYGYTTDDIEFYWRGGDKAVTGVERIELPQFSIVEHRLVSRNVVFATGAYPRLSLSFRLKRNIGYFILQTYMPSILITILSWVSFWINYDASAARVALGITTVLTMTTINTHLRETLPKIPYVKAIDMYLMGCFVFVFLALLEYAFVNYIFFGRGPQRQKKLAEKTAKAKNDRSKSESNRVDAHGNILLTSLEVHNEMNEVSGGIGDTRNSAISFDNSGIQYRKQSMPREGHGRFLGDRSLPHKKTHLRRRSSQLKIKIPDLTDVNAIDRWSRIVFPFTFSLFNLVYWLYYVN

[2] = target: T2, GABA-A receptor; alpha-3/beta-3/gamma-2 (Homo sapiens, UniProt P18507+P28472+P34903); test: Binding affinity against alpha-3-beta-3-gamma-2 GABAA/BzR receptor subtype.
T2 sequence (P18507 whole entry): T1 sequence (P18507 whole entry)
T2 sequence (P28472 whole entry): T1 sequence (P28472 whole entry)
T2 sequence (P34903 whole entry): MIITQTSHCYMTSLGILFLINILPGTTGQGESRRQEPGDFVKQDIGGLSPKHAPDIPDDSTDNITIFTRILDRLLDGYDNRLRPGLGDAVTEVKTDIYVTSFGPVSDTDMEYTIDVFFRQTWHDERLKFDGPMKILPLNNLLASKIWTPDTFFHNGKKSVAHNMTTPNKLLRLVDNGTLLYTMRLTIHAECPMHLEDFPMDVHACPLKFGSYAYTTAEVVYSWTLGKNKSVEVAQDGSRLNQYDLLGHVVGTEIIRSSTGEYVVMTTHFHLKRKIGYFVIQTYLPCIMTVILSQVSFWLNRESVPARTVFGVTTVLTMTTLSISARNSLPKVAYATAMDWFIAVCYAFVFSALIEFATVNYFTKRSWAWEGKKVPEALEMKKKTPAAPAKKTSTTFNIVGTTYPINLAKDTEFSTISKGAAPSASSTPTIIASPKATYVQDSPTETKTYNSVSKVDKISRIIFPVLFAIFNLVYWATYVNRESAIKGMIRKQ

[3] = target: GABA-A receptor; alpha-1/beta-3/gamma-2 (Homo sapiens) (UniProt P14867+P18507+P28472); test: It is the ratio of Ki value for alpha-1-beta-3-gamma-2 to that of alpha-5-beta-3-gamma-2
[4] = target: GABA-A receptor; alpha-6/beta-3/gamma-2 (Homo sapiens, UniProt P18507+P28472+Q16445); test: Binding affinity against Gamma-aminobutyric acid A receptor alpha-6-beta-3-gamma-2
Chain of GABA-A receptor; alpha-6/beta-3/gamma-2 (Q16445 whole entry, one chain of several): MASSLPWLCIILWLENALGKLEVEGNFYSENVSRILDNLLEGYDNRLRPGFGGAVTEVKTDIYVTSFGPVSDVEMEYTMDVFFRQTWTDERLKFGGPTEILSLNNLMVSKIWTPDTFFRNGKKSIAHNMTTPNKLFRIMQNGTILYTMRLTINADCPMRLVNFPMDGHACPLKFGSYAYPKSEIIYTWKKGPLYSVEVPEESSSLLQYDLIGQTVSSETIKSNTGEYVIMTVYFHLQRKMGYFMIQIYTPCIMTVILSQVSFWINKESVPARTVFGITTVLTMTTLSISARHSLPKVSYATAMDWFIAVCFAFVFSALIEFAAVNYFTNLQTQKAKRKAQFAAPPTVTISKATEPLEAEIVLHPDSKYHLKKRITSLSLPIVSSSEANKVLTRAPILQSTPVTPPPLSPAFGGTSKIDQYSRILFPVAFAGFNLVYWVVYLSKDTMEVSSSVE
In short: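 Cells scraped into PBS, spun at 3000g, resuspended in 10 mM KH₂PO₄/100 mM KCl pH 7.4. Nonspecific binding with 10⁻⁵ M diazepam; 1 h to equilibrium at 4 °C; filtration, ice-cold buffer wash, scintillation counting.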

[5] = target: T3, GABA-A receptor; alpha-5/beta-3/gamma-2 (Homo sapiens, UniProt P18507+P28472+P31644); test: Binding affinity for Gamma-aminobutyric acid A receptor alpha-5-beta-3-gamma-2
T3 sequence (P18507 whole entry): T1 sequence (P18507 whole entry)
T3 sequence (P28472 whole entry): T1 sequence (P28472 whole entry)
T3 sequence (P31644 whole entry): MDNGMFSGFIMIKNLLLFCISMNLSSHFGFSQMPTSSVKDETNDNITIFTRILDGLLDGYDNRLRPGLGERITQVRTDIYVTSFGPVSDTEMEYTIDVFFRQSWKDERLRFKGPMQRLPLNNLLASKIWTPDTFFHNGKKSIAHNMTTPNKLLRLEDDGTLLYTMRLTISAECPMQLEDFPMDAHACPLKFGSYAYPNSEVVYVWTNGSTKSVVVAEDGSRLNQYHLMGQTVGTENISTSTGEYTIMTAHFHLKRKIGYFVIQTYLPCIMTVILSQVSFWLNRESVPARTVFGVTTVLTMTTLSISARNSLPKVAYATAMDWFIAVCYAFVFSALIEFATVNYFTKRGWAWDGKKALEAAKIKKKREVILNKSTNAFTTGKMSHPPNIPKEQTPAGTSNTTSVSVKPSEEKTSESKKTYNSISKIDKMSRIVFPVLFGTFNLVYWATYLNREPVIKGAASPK

[6] = target: T4, GABA-A receptor; alpha-2/beta-3/gamma-2 (Homo sapiens, UniProt P18507+P28472+P47869); test: Binding affinity tested against alpha-2-beta-3-gamma-2 GABAA/BzR receptor subtype.
T4 sequence (P18507 whole entry): T1 sequence (P18507 whole entry)
T4 sequence (P28472 whole entry): T1 sequence (P28472 whole entry)
T4 sequence (P47869 whole entry): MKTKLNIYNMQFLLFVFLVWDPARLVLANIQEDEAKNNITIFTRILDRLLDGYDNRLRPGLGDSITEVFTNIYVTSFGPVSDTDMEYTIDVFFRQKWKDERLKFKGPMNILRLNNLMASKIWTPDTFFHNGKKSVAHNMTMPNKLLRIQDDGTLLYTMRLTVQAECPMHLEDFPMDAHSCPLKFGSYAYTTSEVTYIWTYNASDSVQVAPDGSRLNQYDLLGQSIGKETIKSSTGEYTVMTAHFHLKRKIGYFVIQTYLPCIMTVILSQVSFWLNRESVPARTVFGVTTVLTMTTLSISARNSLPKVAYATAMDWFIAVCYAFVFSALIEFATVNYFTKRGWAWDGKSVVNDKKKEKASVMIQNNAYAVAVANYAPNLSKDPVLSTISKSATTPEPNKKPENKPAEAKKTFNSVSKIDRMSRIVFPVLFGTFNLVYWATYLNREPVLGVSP

With `CN1Cc2c(C(=O)OC(C)(C)C)ncn2-c2ccc(N=[N+]=[N-])cc2C1=O` the Ki [1] was 7.25 nM, the Ki [2] was 5.66 nM and the Ratio [3] was 24.3. The Ki [4] was 5.25 nM and the Ki [5] was 0.3 nM.

With `C#Cc1ccc2c(c1)C(=O)N(C)Cc1c(C(=O)OCC)ncn1-2` the Ki [1] was 28.4 nM, the Ki [2] was 25.8 nM and the Ratio [3] was 58. It also gave a Ki [6] of 21.4 nM, a Ki [4] of 28.8 nM and a Ki [5] of 0.49 nM.

`CC#Cc1ccc2c(c1)C(=O)N(C)Cc1c(C(=O)OCC)ncn1-2` gave a Ki [1] of 10.1 nM, a Ki [2] of 16.5 nM and a Ratio [3] of 6. It also gave a Ki [6] of 22.2 nM, a Ki [4] of over 100 nM and a Ki [5] of 1.68 nM.

With `CCOC(=O)c1ncn2c1[C@@H]1CCCN1C(=O)c1cc(OC)ccc1-2` the Ki [1] was 48.5 nM, the Ki [2] was 27.5 nM and the Ratio [3] was 108. For the same molecule, the Ki [6] was 27.4 nM, the Ki [4] was 83.2 nM and the Ki [5] was 0.45 nM.

`CC(C)N(Cc1ncn2c1CN(C)C(=O)c1cc(Cl)ccc1-2)C(C)C` gave a Ki [1] of 4200 nM, a Ki [2] of 6270 nM and a Ratio [3] of 3.2. For the same molecule, the Ki [6] was 12600 nM, the Ki [4] was 8600 nM and the Ki [5] was 1350 nM.

`CN1Cc2c(C(=O)OC(C)(C)C)ncn2-c2ccc(O)cc2C1=O` gave a Ki [1] of 1.5 nM, a Ki [2] of 0.53 nM and a Ratio [3] of 10.7. For the same molecule, the Ki [4] was 6.89 nM and the Ki [5] was 0.14 nM.

In the case of `CCOC(=O)c1ncn2c1[C@H]1CCCN1C(=O)c1cc(C#C[Si](C)(C)C)ccc1-2`, the Ki [1] is reported as over 1000 nM, the Ki [2] is reported as over 1000 nM and the Ki [6] is reported as over 1000 nM. The Ki [4] was over 1000 nM and the Ki [5] was over 1000 nM.

In the case of `CCOC(=O)c1ncn2c1[C@H]1CCCN1C(=O)c1cc(Br)ccc1-2`, the Ki [1] is reported as over 1000 nM, the Ki [2] is reported as over 1000 nM and the Ki [6] is reported as over 1000 nM. For the same molecule, the Ki [4] was over 1000 nM and the Ki [5] was over 1000 nM.

`C#Cc1ccc2c(c1)C(=O)N1CCC[C@H]1c1c(-c3nc(C)no3)ncn1-2` showed a Ki [1] of 89 nM, a Ki [2] of 91 nM and a Ratio [3] of 24. For the same molecule, the Ki [6] was 70 nM, the Ki [4] was 301 nM and the Ki [5] was 3.7 nM.

For `CCOC(=O)c1ncn2c1CN(C)C(=O)c1cc(CC)ccc1-2`, the Ki [1] was 20.4 nM, the Ki [2] was 26.1 nM and the Ratio [3] was 13.6. For the same molecule, the Ki [6] was 27 nM, the Ki [4] was 176 nM and the Ki [5] was 1.5 nM.

`CCOC(=O)c1ncn2c1CN(C)C(=O)c1cc(C#C[Si](C)(C)C)ccc1-2` was tested, and the Ki [2] was 198 nM, the Ratio [3] was 24.2 and the Ki [6] was 142 nM. It also gave a Ki [4] of 114 nM and a Ki [5] of 5 nM.

`CCN(CC)Cc1ncn2c1CN(C)C(=O)c1cc(Cl)ccc1-2` gave a Ki [1] of 9480 nM, a Ki [2] of 15400 nM and a Ratio [3] of 3.2. For the same molecule, the Ki [6] was 30000 nM, the Ki [4] was 30200 nM and the Ki [5] was 2580 nM.

`CN1Cc2c(CO)ncn2-c2ccc(Cl)cc2C1=O` was tested, and the Ki [1] was over 300 nM, the Ki [2] was over 300 nM and the Ki [6] was over 300 nM. The Ki [4] was over 300 nM and the Ki [5] was over 300 nM.

With `COc1ccc2c(c1)C(=O)N(C)Cc1c(C(=O)OC(C)(C)C)ncn1-2` the Ki [1] was 6.74 nM, the Ki [2] was 7.42 nM and the Ratio [3] was 23. The Ki [4] was 8.28 nM and the Ki [5] was 0.293 nM.

`C=Cc1ccc2c(c1)C(=O)N(C)Cc1c(C(=O)OCC)ncn1-2` gave a Ki [1] of 8.3 nM, a Ki [2] of 6.9 nM and a Ratio [3] of 20.8. The Ki [6] was 10.2 nM and the Ki [5] was 0.4 nM.

Work on `CCOC(=O)c1ncn2c1CN(C)C(=O)c1cc(N=[N+]=[N-])ccc1-2` [Ro-154513] yielded a Ki [5] of 0.27 nM.

Molecule `CN1Cc2c(C(=O)OC(C)(C)C)ncn2-c2ccc(N3CCCC3)cc2C1=O` has a Ki [1] of 5.8 nM, a Ki [2] of 169 nM and a Ratio [3] of 0.63. The Ki [4] was 325 nM and the Ki [5] was 9.25 nM.

With `C#Cc1ccc2c(c1)C(=O)N1CCC[C@@H]1c1c(-c3nc(C)no3)ncn1-2` the Ki [1] was over 1000 nM, the Ki [2] was over 1000 nM and the Ki [6] was over 1000 nM. For the same molecule, the Ki [4] was over 1000 nM and the Ki [5] was 157 nM.

Work on `CCOC(=O)c1ncn2c1CN(C)C(=O)c1cc(C#CC[Si](C)(C)C)ccc1-2` yielded a Ki [1] of over 300 nM, a Ki [2] of over 300 nM and a Ki [6] of over 300 nM. It also gave a Ki [4] of over 300 nM and a Ki [5] of over 300 nM.

In the case of `C#Cc1ccc2c(c1)C(=O)N1CC[C@H]1c1c(-c3nc(C)no3)ncn1-2`, the Ki [2] is reported as 91 nM, the Ki [6] is reported as 56 nM and the Ki [4] is reported as 266 nM. It also gave a Ki [5] of 7.2 nM.

`CCOC(=O)c1ncn2c1CN(C)C(=O)c1cc(Cl)ccc1-2` [Ro-151310] gave a Ratio [3] of 8.
